For eleven molecules, CC50, MIC and selectivity ratio results are on record in ChEMBL document CHEMBL4261490, “Exploring the links between peptoid antibacterial activity and toxicity” (Medchemcomm, 2017).

In brackets after ≈: the same amount, converted by molar mass. Square brackets hold non-standard residues; d marks the D form. Peptide text beside a SMILES is read from it. Gly(Nα-4-Cl-benzyl) = O=C(O)CNCc1ccc(Cl)cc1; Gly(N-(CH2)6NH2) = NCCCCCCNCC(=O)O; Nspe = C[C@H](NCC(=O)O)c1ccccc1; NhArg = N=C(N)NCCCCNCC(=O)O; Nphe = O=C(O)CNCc1ccccc1; Nlys = NCCCCNCC(=O)O Bounds are passed on as bounds.

Data set [1] can be described thus: Cytotoxicity against human HaCaT cells assessed as reduction in cell viability pretreated for 1 hr followed by DMEM addition measured after 24 hrs by alamar blue assay. Particulars: read-out: ED50. It counts as cell-based. A digest of the protocol:
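HaCaT keratinocytes are grown in DMEM high glucose with 10% FBS and 1% P/S and seeded at 2x10^4 cells/well 24 h before treatment. Compound dilution series run 2–100 µM (5 mM DMSO stocks) in 50 µL for 1 h, then medium is added for 24 h at 37 °C, 5% CO2. alamarBlue is read after 1 h (Ex 540/Em 620). Triplicate, ≥2 occasions; ED50 from dose-response; amphotericin B positive control.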
For orientation: Alamar Blue is a resazurin reagent that responds to reducing activity.

Data set [2] is described as follows: Cytotoxicity against human HepG2 cells assessed as reduction in cell viability pretreated for 1 hr followed by DMEM addition measured after 24 hrs by alamar blue assay. The data set is classed as cell-based. Particulars: read-out: ED50. A digest of the protocol: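 HepG2 cells are kept in DMEM high glucose with 10% heat-inactivated FBS and 1% P/S at 37 °C, 5% CO2, and seeded at 2x10^4 cells/well one day ahead. They are exposed to compounds (100 to 3 µM, from 5 mM DMSO stocks) in 50 µL for 1 h. Medium is then added and cells incubated 24 h. alamarBlue is read after 2 h (Ex 560/Em 600). Triplicate on ≥2 occasions; ED50 from dose-response; DMSO negative control.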

A further data set has as its system Pseudomonas aeruginosa. The experiment in a line: Antibacterial activity against Pseudomonas aeruginosa PAO1 ATCC 15692 incubated for 16 hrs under shaking condition. The data set is classed as functional. Particulars: PAO1 ATCC 15692, 16 h. A digest of the protocol:
(§1)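 Broth microdilution (Andrews method) in Iso-sensitest broth. Overnight cultures are adjusted to A650 0.07 (0.5 McFarland) and diluted ten-fold. Compounds come from 5 mM DMSO stocks, 2-fold serially diluted, final 2–100 μM in a 1:1 inoculum:compound mix. Incubation is 37 °C for 16 h with shaking. MIC is the lowest concentration giving complete growth inhibition, read by absorbance; triplicate.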

In another data set the test system is Staphylococcus aureus. Briefly: Antibacterial activity against Staphylococcus aureus 3R7089 strain Oxford/ATCC 9144 incubated for 16 hrs under shaking condition. The data set is classed as functional. Particulars: 3R7089 strain Oxford/ATCC 9144, 16 h. A digest of the protocol:
as §1

Data set [3] in a line: Selectivity index, ratio of ED50 for human HaCaT cells to MIC for Escherichia coli K-12 W3110 ATCC 27325. It counts as toxicity. Particulars: read-out: Selectivity Index.
Data set [4] in a line: Selectivity index, ratio of ED50 for human HaCaT cells to MIC for Pseudomonas aeruginosa PAO1 ATCC 15692. The data set is classed as toxicity. Particulars: read-out: Selectivity Index.
Data set [5] in a line: Selectivity index, ratio of ED50 for human HaCaT cells to MIC for Staphylococcus aureus 3R7089 strain Oxford/ATCC 9144. The data set is classed as toxicity. Particulars: read-out: Selectivity Index.
Data set [6] can be described thus: Selectivity index, ratio of ED50 for human HaCaT cells to MIC for Staphylococcus epidermidis clinical isolate. It counts as toxicity. Particulars: read-out: Selectivity Index.
Data set [7] can be described thus: Selectivity index, ratio of ED50 for human HepG2 cells to MIC for Escherichia coli K-12 W3110 ATCC 27325. Particulars: read-out: Selectivity Index. The data set is classed as toxicity.
A short description of data set [8]: Selectivity index, ratio of ED50 for human HepG2 cells to MIC for Pseudomonas aeruginosa PAO1 ATCC 15692. The data set is classed as toxicity. Particulars: read-out: Selectivity Index.
Data set [9] in a line: Selectivity index, ratio of ED50 for human HepG2 cells to MIC for Staphylococcus aureus 3R7089 strain Oxford/ATCC 9144. It counts as toxicity. Particulars: read-out: Selectivity Index.
Data set [10] is described as follows: Selectivity index, ratio of ED50 for human HepG2 cells to MIC for Staphylococcus epidermidis clinical isolate. It counts as toxicity. Particulars: read-out: Selectivity Index.
Data set [11] concerns Staphylococcus epidermidis. Briefly: Antibacterial activity against Staphylococcus epidermidis clinical isolate incubated for 16 hrs under shaking condition. The data set is classed as functional. A digest of the protocol: as §1

A word on the MIC: it is the smallest concentration in the dilution series that meets the test's criterion for growth inhibition. Regarding `CC(c1ccccc1)N(CC(=O)N(CCN)CC(=O)N(CC(=O)N(CC(=O)N(CCN)CC(=O)N(CC(=O)N(CC(N)=O)[C@@H](C)c1ccccc1)[C@@H](C)c1ccccc1)C(C)c1ccccc1)[C@@H](C)c1ccccc1)C(=O)CN(C(=O)CNCCN)C(C)c1ccccc1` (single isomer, unassigned), the CC50 at 24 h in [1] and in [2] was above 100 µM throughout. In addition, the MIC is above 100 µM with Pseudomonas aeruginosa and 2 µM (≈ 2.57 µg/mL) in the data set with Staphylococcus aureus. The selectivity ratio in data set [3] is 4; in data set [4], 1; in data set [5], 50; in data set [6], 8; in data set [7] it was 4; in [8], 1. For the same molecule, the figures for the selectivity ratio in data set [9] and in data set [10] were 50 and 8, respectively.
Turning to `NCCCCNCC(=O)N(CC(=O)N(CC(=O)N(CCCCN)CC(=O)N(CC(=O)N(CC(=O)N(CCCCN)CC(=O)N(CC(=O)N(CC(N)=O)Cc1cccc(F)c1)Cc1cccc(F)c1)Cc1cccc(F)c1)Cc1cccc(F)c1)Cc1cccc(F)c1)Cc1cccc(F)c1`, the selectivity ratio is 5 in data set [3]; 3 in data set [4]; 11 in [5]; 32 in data set [6]; 3 in data set [7]; 2 in data set [8]. Further, the selectivity ratio in data set [9] came out at 7; in [10], 22.
With `C[C@@H](c1ccccc1)N(CC(N)=O)C(=O)CN(C(=O)CN(CCCCCCN)C(=O)CN(C(=O)CN(C(=O)CNCCCCCCN)[C@@H](C)c1ccccc1)[C@@H](C)c1ccccc1)[C@@H](C)c1ccccc1`, the CC50 at 24 h in data set [1] and in [2] was above 100 µM each time. Further, the MIC in the data set with Pseudomonas aeruginosa is above 100 µM; against Staphylococcus aureus it was above 100 µM; in data set [11], 25 µM (≈ 24.4 µg/mL). Besides, the selectivity ratio in [3] came out at 1; in [4] it was 1; in data set [5] it was 1; in data set [6], 4; in [7], 1; in [8], 1. Also, the selectivity ratio was determined as 1 in data set [9] and 4 in data set [10].
`NCCCCNCC(=O)N(CC(=O)N(CC(=O)N(CCCCN)CC(=O)N(CC(=O)N(CC(=O)N(CCCCN)CC(=O)N(CC(=O)N(CC(N)=O)Cc1ccc(Cl)cc1)Cc1ccc(Cl)cc1)Cc1ccc(Cl)cc1)Cc1ccc(Cl)cc1)Cc1ccc(Cl)cc1)Cc1ccc(Cl)cc1` (H-[Nlys][Gly(Nα-4-Cl-benzyl)][Gly(Nα-4-Cl-benzyl)][Nlys][Gly(Nα-4-Cl-benzyl)][Gly(Nα-4-Cl-benzyl)][Nlys][Gly(Nα-4-Cl-benzyl)][Gly(Nα-4-Cl-benzyl)]-NH2): the selectivity ratio in data set [4] was 1; in data set [5], 7; in data set [6] it was 11; in [8] it was 1; in data set [9], 8; in data set [10] it was 12.
As for `NCCCCCCNCC(=O)N(CC(=O)N(CC(=O)N(CCCCCCN)CC(=O)N(CC(=O)N(CC(N)=O)Cc1ccccc1)Cc1ccccc1)Cc1ccccc1)Cc1ccccc1` (H-[Gly(N-(CH2)6NH2)][Nphe][Nphe][Gly(N-(CH2)6NH2)][Nphe][Nphe]-NH2), the CC50 at 24 h in data set [1] and in data set [2] was above 100 µM throughout. Moreover, the MIC (with Pseudomonas aeruginosa; in the data set with Staphylococcus aureus; in data set [11]) was above 100 µM in each case. The selectivity ratio in data set [3], in data set [4], in data set [5], in data set [6], in data set [7] and in [8] was 1 throughout. For the same molecule, the selectivity ratio in data set [9] and in [10] was 1 each time.
Regarding `CC(c1ccccc1)N(CC(=O)N(CCCCN)CC(=O)N(CC(=O)N(CC(=O)N(CCCCN)CC(=O)N(CC(=O)N(CC(N)=O)[C@@H](C)c1ccccc1)[C@@H](C)c1ccccc1)Cc1ccc(F)cc1)Cc1ccc(F)cc1)C(=O)CN(C(=O)CNCCCCN)[C@@H](C)c1ccccc1` (single isomer, unassigned), the values for the CC50 at 24 h in data set [1] and in [2] were 65 µM and 43 µM, respectively. The figures for the minimal inhibitory concentration (MIC) (with Staphylococcus aureus; in [11]) were 3 µM (≈ 4.13 µg/mL) and 2 µM (≈ 2.75 µg/mL), respectively. For the same molecule, the selectivity ratio is 5 in data set [3]; 3 in data set [4]; 22 in data set [5]; 33 in data set [6]; 3 in [7]; 14 in [9]. Besides, in [10], the selectivity ratio came out at 22.
Turning to `C[C@H](c1ccccc1)N(CC(N)=O)C(=O)CN(C(=O)CN(CCCCN)C(=O)CN(C(=O)CN(C(=O)CN(CCCCN)C(=O)CN(C(=O)CN(C(=O)CNCCCCN)[C@H](C)c1ccccc1)[C@@H](C)c1ccccc1)[C@H](C)c1ccccc1)[C@@H](C)c1ccccc1)[C@H](C)c1ccccc1` (stereo in doubt), the CC50 at 24 h in data set [1] and in [2] was above 100 µM in each case. Besides, the MIC against Pseudomonas aeruginosa is above 100 µM; in the data set with Staphylococcus aureus it was 2 µM (≈ 2.74 µg/mL). Also, the selectivity ratio stood at 8 in [3]; 1 in [4]; 50 in [5]; 50 in data set [6]; 8 in data set [7]; 1 in data set [8]. Moreover, the selectivity ratio in [9] and in data set [10] was 50 throughout.
As to `C[C@@H](c1ccccc1)N(CC(N)=O)C(=O)CN(C(=O)CN(CCCCNC(=N)N)C(=O)CN(C(=O)CN(C(=O)CN(CCCCNC(=N)N)C(=O)CN(C(=O)CN(C(=O)CN(CCCCNC(=N)N)C(=O)CN(C(=O)CN(C(=O)CNCCCCNC(=N)N)[C@@H](C)c1ccccc1)[C@@H](C)c1ccccc1)[C@@H](C)c1ccccc1)[C@@H](C)c1ccccc1)[C@@H](C)c1ccccc1)[C@@H](C)c1ccccc1)[C@@H](C)c1ccccc1` (H-[NhArg][Nspe][Nspe][NhArg][Nspe][Nspe][NhArg][Nspe][Nspe][NhArg][Nspe][Nspe]-NH2), the CC50 at 24 h in data set [1] is 20 µM. Further, the selectivity ratio in [3] was 3; in data set [4], 2; in data set [5], 20; in data set [6], 20; in data set [7], 2; in [8] it was 1. In addition, the selectivity ratio in data set [9] and in data set [10] was 12 each time.
Take `NCCCCNCC(=O)N(CC(=O)N(CC(=O)N(CCCCN)CC(=O)N(CC(=O)N(CC(=O)N(CCCCN)CC(=O)N(CC(=O)N(CC(=O)N(CCCCN)CC(=O)N(CC(=O)N(CC(N)=O)Cc1cccc(F)c1)Cc1cccc(F)c1)Cc1cccc(F)c1)Cc1cccc(F)c1)Cc1cccc(F)c1)Cc1cccc(F)c1)Cc1cccc(F)c1)Cc1cccc(F)c1`: the selectivity ratio stood at 1 in [3]; 1 in [4]; 4 in [5]; 8 in data set [6]; 1 in data set [7]; 1 in data set [8]. For the same molecule, the selectivity ratio came to 3 in [9] and 6 in data set [10].
Turning to `NCCCCNCC(=O)N(CC(=O)N(CC(=O)N(CCCCN)CC(=O)N(CC(=O)N(CC(=O)N(CCCCN)CC(=O)N(CC(=O)N(CC(N)=O)Cc1ccccc1)Cc1ccccc1)Cc1ccccc1)Cc1ccccc1)Cc1ccccc1)Cc1ccccc1`, the CC50 at 24 h in data set [1] and in [2] was above 100 µM in each case. This molecule also gave an MIC in the data set on Pseudomonas aeruginosa above 100 µM. The selectivity ratio amounted to 2 in data set [3]; 1 in [4]; 4 in data set [5]; 17 in data set [6]; 2 in data set [7]; 1 in data set [8]. In addition, the selectivity ratio in [9] amounted to 4; in data set [10] it was 17.
With `CC(c1ccccc1)N(CC(=O)N(CCCCN)CC(=O)N(CC(=O)N(CC(=O)N(CCCCN)CC(=O)N(CC(=O)N(CC(N)=O)[C@@H](C)c1ccccc1)Cc1ccc(F)cc1)C(C)c1ccccc1)Cc1ccc(F)cc1)C(=O)CN(Cc1ccc(F)cc1)C(=O)CNCCCCN` (single isomer, unassigned), the CC50 at 24 h in data set [1] is 52 µM; in data set [2] it was 36 µM. Also, the MIC against Staphylococcus aureus is 3 µM (≈ 4.14 µg/mL); in data set [11] it was 2 µM (≈ 2.76 µg/mL). The selectivity ratio in data set [3] was 2; in data set [5] it was 17; in data set [6], 26; in [9], 12; in [10], 18.
